Experimental data reported in paper PMC3972499 (Scientific Reports, 2014).
“Also recorded” adds a separate entry of the source. Positions of bridges follow the written chain, without caps; N, C: chain ends. Residues, ends and D or L forms follow the SMILES beside them.

Tests used:
[1] = test system: m1.7-1 chimera (hNav1.7 with DII/S3–S4 of hNav1.5); assay: Whole-cell patch clamp, HEK293 cells, chimera M1.7-1; type: cell-based, human; settings: read-out: estimated IC50, room temperature, data points mean ± S.E., 3–5 cells
[2] = test system: hNav1.7 chimeras with S3–S4 fragments replaced by those from hNav1.5; assay: Gain-of-function assay, whole-cell patch clamp, hNav1.7 chimeras; type: cell-based, human; settings: 1 μM, HEK293
[3] = test system: hNav1.5 chimeras with S3–S4 fragments replaced by those from hNav1.7; assay: Loss-of-function assay, whole-cell patch clamp, hNav1.5 chimeras; type: cell-based, human; settings: 1 μM, HEK293
[4] = test system: m1.7-4 chimera (hNav1.7 with DII + DIII + DIV S3–S4 of hNav1.5); assay: Whole-cell patch clamp, HEK293 cells, chimera M1.7-4; type: cell-based, human; settings: read-out: estimated IC50, room temperature, data points mean ± S.E., 3–5 cells
[5] = test system: m1.5-2 chimera (hNav1.5 with DIII/S3–S4 of hNav1.7); assay: Whole-cell patch clamp, HEK293 cells, chimera M1.5-2; type: cell-based, human; settings: read-out: estimated IC50, room temperature, data points mean ± S.E., 3–5 cells
[6] = test system: M1.4-1 chimera (rNav1.4 with DII/S3–S4 of hNav1.5); assay: Gain-of-function assay, whole-cell patch clamp, chimera M1.4-1; type: cell-based
[7] = test system: WT-rNav1.3; assay: Whole-cell patch clamp, WT-rNav1.3; type: cell-based; settings: 50 μM SSCM-1
Method in brief: (§1)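 Whole-cell recording at room temperature. Peptide stock was 1 mM in double-distilled water, stored in aliquots at −20°C, then diluted to the stated test concentration.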

[8] = test system: WT-rNav1.4; assay: Whole-cell patch clamp, WT-rNav1.4; type: cell-based; settings: 50 μM SSCM-1
Method in brief: as §1

[9] = test system: TTX-R currents expressed on DRG cells; assay: Whole-cell patch clamp, TTX-R currents on DRG cells; type: cell-based; settings: 10 μM SSCM-1, containing 200 μM TTX
[10] = test system: M1.5-5 chimera (hNav1.5 with DII/S3–S4 of rNav1.4); assay: Loss-of-function assay, whole-cell patch clamp, chimera M1.5-5; type: cell-based; settings: 50 μM SSCM-1
[11] = target: wild type hNav1.5 (Homo sapiens, UniProt Q14524); assay: Whole-cell patch clamp, HEK293 cells, wild type hNav1.5; type: cell-based
Chain of wild type hNav1.5 (Q14524 whole entry): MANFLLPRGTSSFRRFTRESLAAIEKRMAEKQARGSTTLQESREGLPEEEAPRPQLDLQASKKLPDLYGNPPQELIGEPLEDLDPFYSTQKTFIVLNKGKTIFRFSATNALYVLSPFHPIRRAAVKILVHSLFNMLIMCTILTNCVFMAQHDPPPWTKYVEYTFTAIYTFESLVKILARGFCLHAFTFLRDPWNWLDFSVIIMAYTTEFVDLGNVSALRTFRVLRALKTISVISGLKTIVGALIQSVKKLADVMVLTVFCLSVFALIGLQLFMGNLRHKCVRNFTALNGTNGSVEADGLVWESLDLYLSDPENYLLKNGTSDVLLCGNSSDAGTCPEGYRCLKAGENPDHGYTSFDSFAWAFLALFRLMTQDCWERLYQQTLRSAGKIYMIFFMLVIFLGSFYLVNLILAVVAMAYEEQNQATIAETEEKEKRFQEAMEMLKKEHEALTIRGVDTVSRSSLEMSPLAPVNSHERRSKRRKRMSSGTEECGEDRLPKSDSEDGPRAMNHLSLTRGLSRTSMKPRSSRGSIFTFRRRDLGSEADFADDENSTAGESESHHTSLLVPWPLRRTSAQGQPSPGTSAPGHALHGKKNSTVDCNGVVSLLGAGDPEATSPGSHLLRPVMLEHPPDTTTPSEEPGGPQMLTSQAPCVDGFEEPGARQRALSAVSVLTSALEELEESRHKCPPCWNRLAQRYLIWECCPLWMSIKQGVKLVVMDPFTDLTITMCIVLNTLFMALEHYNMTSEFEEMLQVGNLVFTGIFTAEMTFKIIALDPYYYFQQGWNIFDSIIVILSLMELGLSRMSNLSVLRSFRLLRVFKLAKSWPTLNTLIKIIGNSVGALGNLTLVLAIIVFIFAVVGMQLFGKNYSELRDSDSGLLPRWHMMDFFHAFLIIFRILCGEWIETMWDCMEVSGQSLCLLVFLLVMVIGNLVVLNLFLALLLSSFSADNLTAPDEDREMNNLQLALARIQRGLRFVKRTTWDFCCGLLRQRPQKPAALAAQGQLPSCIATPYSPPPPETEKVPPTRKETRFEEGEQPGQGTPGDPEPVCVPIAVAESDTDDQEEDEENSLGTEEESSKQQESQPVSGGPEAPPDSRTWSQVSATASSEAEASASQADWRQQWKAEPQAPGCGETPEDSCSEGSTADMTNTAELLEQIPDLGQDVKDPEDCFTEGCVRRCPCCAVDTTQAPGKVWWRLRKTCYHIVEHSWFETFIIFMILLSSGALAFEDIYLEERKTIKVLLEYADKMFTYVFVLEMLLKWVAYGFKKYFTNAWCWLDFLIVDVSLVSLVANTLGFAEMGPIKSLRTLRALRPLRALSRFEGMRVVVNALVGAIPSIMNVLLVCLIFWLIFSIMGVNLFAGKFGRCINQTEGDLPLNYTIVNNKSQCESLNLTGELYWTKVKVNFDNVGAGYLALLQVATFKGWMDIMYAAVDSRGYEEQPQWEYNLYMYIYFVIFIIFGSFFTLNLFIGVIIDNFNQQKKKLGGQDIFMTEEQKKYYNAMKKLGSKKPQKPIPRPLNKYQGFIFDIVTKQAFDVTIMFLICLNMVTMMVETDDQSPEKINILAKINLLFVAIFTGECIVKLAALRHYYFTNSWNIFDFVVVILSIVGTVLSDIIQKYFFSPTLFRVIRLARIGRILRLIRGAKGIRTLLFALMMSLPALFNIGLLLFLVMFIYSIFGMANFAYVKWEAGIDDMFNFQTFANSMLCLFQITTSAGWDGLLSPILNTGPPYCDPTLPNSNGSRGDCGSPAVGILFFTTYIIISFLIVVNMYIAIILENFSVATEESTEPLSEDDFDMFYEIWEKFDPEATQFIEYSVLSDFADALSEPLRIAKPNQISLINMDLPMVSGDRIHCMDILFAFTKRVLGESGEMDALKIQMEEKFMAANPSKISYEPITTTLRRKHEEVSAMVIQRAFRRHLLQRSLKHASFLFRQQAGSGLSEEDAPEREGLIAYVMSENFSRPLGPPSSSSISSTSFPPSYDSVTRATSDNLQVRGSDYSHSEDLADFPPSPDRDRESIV
Method in brief: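 HEK293 cells expressing hNav1.5, grown in DMEM with 10% FBS (5% CO2, 37°C). Pipette solution: 140 mM CsF, 10 mM NaCl, 1 mM EGTA, 10 mM HEPES, pH 7.3. Bath solution: 140 mM NaCl, 3 mM KCl, 1 mM MgCl2, 1 mM CaCl2, 10 mM HEPES, pH 7.3. Run at room temperature. Peptide stock 1 mM in ddH2O. Concentration–response curves used points as mean ± S.E. from 3–5 cells.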

With CC(C)[C@H](NC(=O)[C@H](C)NC(=O)[C@@H]1CSSC[C@@H]2NC(=O)[C@@H]3CCCN3C(=O)[C@@H]3CCCN3C(=O)[C@H](CCCCN)NC(=O)CNC(=O)[C@H](CCCNC(=N)N)NC(=O)CNC(=O)[C@@H]3CSSC[C@H](NC(=O)[C@H](C)NC(=O)[C@H](Cc4ccc(O)cc4)NC(=O)CNC(=O)[C@H](CCCCN)NC(=O)[C@H](CSSC[C@H](NC(=O)[C@H](CCC(=O)O)NC(=O)CNC(=O)[C@@H](N)CC(=O)O)C(=O)NCC(=O)NCC(=O)N[C@@H](Cc4ccccc4)C(=O)N[C@@H](Cc4c[nH]c5ccccc45)C(=O)N[C@@H](Cc4c[nH]c5ccccc45)C(=O)N[C@@H](CCCCN)C(=O)N3)NC2=O)C(=O)N[C@@H](CO)C(=O)N[C@@H](CCCCN)C(=O)N[C@@H]([C@@H](C)O)C(=O)N[C@@H](Cc2c[nH]c3ccccc23)C(=O)NCC(=O)N[C@@H](Cc2c[nH]c3ccccc23)C(=O)N1)C(=O)N[C@@H](CCC(=O)O)C(=O)N[C@@H](C)C(=O)N1CCC[C@H]1C(=O)O [JZTX-III, jingzhaotoxin-III] (H-DGECGGFWWKCGRGKPPCCKGYACSKTWGWCAVEAP-OH; disulfide 4-19, 11-24, 18-31; N-terminus and C-terminus assumed) the IC50 [1] was 736 nM, the “Sensitivity to JZTX-III of hNav1.7 chimeras” value [2] was “gained partial sensitivity to JZTX-III” and the “Sensitivity to JZTX-III inhibition of hNav1.5 chimeras” value [3] was “lost its sensitivity to JZTX-III inhibition”. It also gave an IC50 [4] of 476 nM and an IC50 [5] of 1050 nM.

With CC[C@H](C)[C@H](NC(=O)CNC(=O)[C@@H](NC(=O)[C@H](CCCNC(=N)N)NC(=O)[C@@H](NC(=O)[C@H](CO)NC(=O)[C@H](CC(N)=O)NC(=O)[C@H](CCCCN)NC(=O)[C@H](Cc1ccc(O)cc1)NC(=O)[C@H](CCCCN)NC(=O)[C@@H](N)CCSC)[C@@H](C)O)C(C)C)C(=O)N[C@@H](CC(=O)O)C(=O)N[C@H](C(=O)NCC(=O)N[C@@H](CO)C(=O)N[C@H](C(=O)N[C@@H](CCC(=O)O)C(=O)N[C@@H](CC(C)C)C(=O)N[C@@H](CCC(=O)O)C(=O)N[C@@H](CC(C)C)C(=O)N[C@@H](CCC(N)=O)C(=O)N[C@@H](CCSC)C(=O)N[C@@H](CC(N)=O)C(=O)N[C@@H](CCCNC(=N)N)C(=O)N[C@@H](CCCNC(=N)N)C(=O)N[C@@H](Cc1ccc(O)cc1)C(=O)O)[C@@H](C)CC)[C@@H](C)O [SSCM-1, Screened-Sodium-Channel-Interacting peptide-1] (H-MKYKNSTRVGIDTGSIELELQMNRRY-OH) the “inhibition of chimera M1.4-1 currents” value ([6]; 50 μM SSCM-1) was 15%, the “inhibitory effect on chimeric rNav1.4 (M1.4-1) currents, in words” value ([6]; gain-of-function) was “a detectable inhibitory effect” and the “inhibitory effect on rNav1.3 currents, in words” value [7] was “subtle inhibitory activity; also recorded: almost no detectable inhibitory effect”. The “inhibitory effect on rNav1.4 currents, in words” value [8] was “subtle inhibitory activity; also recorded: almost no detectable inhibitory effect”, the “inhibition of TTX-R currents, in words” value [9] was “subtle inhibitory activity; also recorded: could not inhibit TTX-R currents” and the “inhibition of chimera M1.5-5 currents” value [10] was “about 15%”. For the same molecule, the IC50 [11] was about 2880 nM and the inhibition at 10 µM ([11]; HEK293, read-out: inhibition of wild type hNav1.5 currents) was over 90%.
